Source: ChEMBL document CHEMBL1649314, “Experimental murine scedosporiosis: histopathology and azole treatment” (2010)
Converted amounts (≈) assume the structure as drawn. The source made the active and inactive calls. No cut-off for these calls is given here.

Legend:
Scedosporium boydii [1] = assay: Antifungal activity against Scedosporium boydii FMR 6694 infected in immunosuppressed OF1 mouse assessed as reduction in kidney fungal burden at 40 mg/kg, po BID administered 24 hrs postinfection for 10 days measured after 20 days; format: functional, organism-based; design: dose 40 mg/kg
Scedosporium boydii [2] = assay: Antifungal activity against Scedosporium boydii FMR 6694 infected in immunosuppressed OF1 mouse assessed as prolonged survival of mouse at 40 mg/kg, po BID administered 24 hrs postinfection for 10 days measured after 20 days; format: functional, organism-based; design: dose 40 mg/kg
Scedosporium boydii [3] = assay: Antifungal activity against Scedosporium boydii FMR 8627 infected in immunosuppressed OF1 mouse assessed as reduction in kidney fungal burden at 20 mg/kg, po BID administered 24 hrs postinfection for 10 days measured after 20 days; format: functional, organism-based; design: dose 20 mg/kg
Scedosporium aurantiacum [4] = assay: Antifungal activity against Scedosporium aurantiacum CBS 116910 infected in immunosuppressed OF1 mouse assessed as reduction in kidney fungal burden at 40 mg/kg, po BID administered 24 hrs postinfection for 10 days measured after 20 days; format: functional, organism-based; design: dose 40 mg/kg
[5] = Antifungal activity against Scedosporium aurantiacum IHEM 15458 infected in immunosuppressed OF1 mouse assessed as prolonged survival of mouse at 20 mg/kg, po BID administered 24 hrs postinfection for 10 days measured after 20 days; format: functional, organism-based; design: dose 20 mg/kg
Method in brief: (§1)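 Male OF1 mice, groups of 10, immunosuppressed 1 day before infection with cyclophosphamide 200 mg/kg i.p. plus 5-fluorouracil 150 mg/kg i.v. Infected i.v. via tail vein with 1 × 10^4 CFU in 0.2 ml saline. Oral treatment began 24 h post-challenge for 10 days. Mice checked daily for 20 days. Survival by Kaplan-Meier, compared by log rank test.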

[6] = Antifungal activity against Scedosporium aurantiacum CBS 116910 infected in immunosuppressed OF1 mouse assessed as prolonged survival of mouse at 40 mg/kg, po BID administered 24 hrs postinfection for 10 days measured after 20 days; format: functional, organism-based; design: dose 40 mg/kg
Scedosporium apiospermum [7] = assay: Antifungal activity against Scedosporium apiospermum IHEM 14464 infected in immunosuppressed OF1 mouse assessed as reduction in brain fungal burden at 20 mg/kg, po BID administered 24 hrs postinfection for 10 days measured after 20 days; format: functional, organism-based; design: dose 20 mg/kg
[8] = Antifungal activity against Scedosporium aurantiacum IHEM 15458 by broth dilution method; format: functional
[9] = Antifungal activity against Scedosporium aurantiacum CBS 116910 by broth dilution method; format: functional
Scedosporium boydii [10] = assay: Antifungal activity against Scedosporium boydii FMR 8627 infected in immunosuppressed OF1 mouse assessed as prolonged survival of mouse at 20 mg/kg, po BID administered 24 hrs postinfection for 10 days measured after 20 days; format: functional, organism-based; design: dose 20 mg/kg
Method in brief: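 Male OF1 mice were immunosuppressed 1 day before infection with cyclophosphamide 200 mg/kg i.p. plus 5-fluorouracil 150 mg/kg i.v. They were infected i.v. via a lateral tail vein with 1 × 10^4 CFU/mouse in 0.2 ml saline. Oral dosing was 10 or 20 mg/kg twice daily, or 20 or 40 mg/kg once daily (those mice and controls drank grapefruit juice from day −3). Dosing ran 24 h post-challenge for 10 days; 10 mice/group; observed daily to day 20; Kaplan-Meier with log rank test.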

[11] = Antifungal activity against Scedosporium aurantiacum CBS 116910 infected in immunosuppressed OF1 mouse assessed as prolonged survival of mouse at 20 mg/kg, po BID administered 24 hrs postinfection for 10 days measured after 20 days; format: functional, organism-based; design: dose 20 mg/kg; method in brief: as §1
Scedosporium boydii [12] = assay: Antifungal activity against Scedosporium boydii FMR 6694 by broth dilution method; format: functional
Scedosporium apiospermum [13] = assay: Antifungal activity against Scedosporium apiospermum IHEM 14464 infected in immunosuppressed OF1 mouse assessed as prolonged survival of mouse at 20 mg/kg, po BID administered 24 hrs postinfection for 10 days measured after 20 days; format: functional, organism-based; design: dose 20 mg/kg; method in brief: as §1
Scedosporium apiospermum [14] = assay: Antifungal activity against Scedosporium apiospermum CBS 117407 infected in immunosuppressed OF1 mouse assessed as prolonged survival of mouse at 20 mg/kg, po BID administered 24 hrs postinfection for 10 days measured after 20 days; format: functional, organism-based; design: dose 20 mg/kg; method in brief: as §1
Scedosporium aurantiacum [15] = assay: Antifungal activity against Scedosporium aurantiacum CBS 116910 infected in immunosuppressed OF1 mouse assessed as reduction in brain fungal burden at 20 mg/kg, po BID administered 24 hrs postinfection for 10 days measured after 20 days; format: functional, organism-based; design: dose 20 mg/kg
Scedosporium apiospermum [16] = assay: Antifungal activity against Scedosporium apiospermum IHEM 14464 infected in immunosuppressed OF1 mouse assessed as reduction in kidney fungal burden at 40 mg/kg, po BID administered 24 hrs postinfection for 10 days measured after 20 days; format: functional, organism-based; design: dose 40 mg/kg
Scedosporium apiospermum [17] = assay: Antifungal activity against Scedosporium apiospermum CBS 117407 infected in immunosuppressed OF1 mouse assessed as reduction in kidney fungal burden at 40 mg/kg, po BID administered 24 hrs postinfection for 10 days measured after 20 days; format: functional, organism-based; design: dose 40 mg/kg
Scedosporium boydii [18] = assay: Antifungal activity against Scedosporium boydii FMR 8627 infected in immunosuppressed OF1 mouse assessed as reduction in brain fungal burden at 20 mg/kg, po BID administered 24 hrs postinfection for 10 days measured after 20 days; format: functional, organism-based; design: dose 20 mg/kg
Scedosporium aurantiacum [19] = assay: Antifungal activity against Scedosporium aurantiacum IHEM 15458 infected in immunosuppressed OF1 mouse assessed as reduction in kidney fungal burden at 20 mg/kg, po BID administered 24 hrs postinfection for 10 days measured after 20 days; format: functional, organism-based; design: dose 20 mg/kg
Scedosporium boydii [20] = assay: Antifungal activity against Scedosporium boydii FMR 6694 infected in immunosuppressed OF1 mouse assessed as reduction in kidney fungal burden at 20 mg/kg, po BID administered 24 hrs postinfection for 10 days measured after 20 days; format: functional, organism-based; design: dose 20 mg/kg
Scedosporium boydii [21] = assay: Antifungal activity against Scedosporium boydii FMR 6694 infected in immunosuppressed OF1 mouse assessed as prolonged survival of mouse at 20 mg/kg, po BID administered 24 hrs postinfection for 10 days measured after 20 days; format: functional, organism-based; design: dose 20 mg/kg; method in brief: as §1
Scedosporium apiospermum [22] = assay: Antifungal activity against Scedosporium apiospermum IHEM 14464 infected in immunosuppressed OF1 mouse assessed as reduction in kidney fungal burden at 20 mg/kg, po BID administered 24 hrs postinfection for 10 days measured after 20 days; format: functional, organism-based; design: dose 20 mg/kg
Scedosporium apiospermum [23] = assay: Antifungal activity against Scedosporium apiospermum IHEM 14464 infected in immunosuppressed OF1 mouse assessed as prolonged survival of mouse at 40 mg/kg, po BID administered 24 hrs postinfection for 10 days measured after 20 days; format: functional, organism-based; design: dose 40 mg/kg
Scedosporium apiospermum [24] = assay: Antifungal activity against Scedosporium apiospermum CBS 117407 infected in immunosuppressed OF1 mouse assessed as reduction in brain fungal burden at 20 mg/kg, po BID administered 24 hrs postinfection for 10 days measured after 20 days; format: functional, organism-based; design: dose 20 mg/kg
[25] = Antifungal activity against Scedosporium aurantiacum IHEM 15458 infected in immunosuppressed OF1 mouse assessed as prolonged survival of mouse at 40 mg/kg, po BID administered 24 hrs postinfection for 10 days measured after 20 days; format: functional, organism-based; design: dose 40 mg/kg
Scedosporium boydii [26] = assay: Antifungal activity against Scedosporium boydii FMR 8627 infected in immunosuppressed OF1 mouse assessed as reduction in kidney fungal burden at 40 mg/kg, po BID administered 24 hrs postinfection for 10 days measured after 20 days; format: functional, organism-based; design: dose 40 mg/kg
Scedosporium apiospermum [27] = assay: Antifungal activity against Scedosporium apiospermum CBS 117407 infected in immunosuppressed OF1 mouse assessed as reduction in kidney fungal burden at 20 mg/kg, po BID administered 24 hrs postinfection for 10 days measured after 20 days; format: functional, organism-based; design: dose 20 mg/kg
Scedosporium boydii [28] = assay: Antifungal activity against Scedosporium boydii FMR 8627 by broth dilution method; format: functional
Scedosporium aurantiacum [29] = assay: Antifungal activity against Scedosporium aurantiacum IHEM 15458 infected in immunosuppressed OF1 mouse assessed as reduction in brain fungal burden at 20 mg/kg, po BID administered 24 hrs postinfection for 10 days measured after 20 days; format: functional, organism-based; design: dose 20 mg/kg
Scedosporium apiospermum [30] = assay: Antifungal activity against Scedosporium apiospermum IHEM 14464 by broth dilution method; format: functional
Scedosporium apiospermum [31] = assay: Antifungal activity against Scedosporium apiospermum CBS 117407 infected in immunosuppressed OF1 mouse assessed as prolonged survival of mouse at 40 mg/kg, po BID administered 24 hrs postinfection for 10 days measured after 20 days; format: functional, organism-based; design: dose 40 mg/kg
Scedosporium aurantiacum [32] = assay: Antifungal activity against Scedosporium aurantiacum CBS 116910 infected in immunosuppressed OF1 mouse assessed as reduction in kidney fungal burden at 20 mg/kg, po BID administered 24 hrs postinfection for 10 days measured after 20 days; format: functional, organism-based; design: dose 20 mg/kg
Scedosporium aurantiacum [33] = assay: Antifungal activity against Scedosporium aurantiacum IHEM 15458 infected in immunosuppressed OF1 mouse assessed as reduction in kidney fungal burden at 40 mg/kg, po BID administered 24 hrs postinfection for 10 days measured after 20 days; format: functional, organism-based; design: dose 40 mg/kg
Scedosporium boydii [34] = assay: Antifungal activity against Scedosporium boydii FMR 8627 infected in immunosuppressed OF1 mouse assessed as prolonged survival of mouse at 40 mg/kg, po BID administered 24 hrs postinfection for 10 days measured after 20 days; format: functional, organism-based; design: dose 40 mg/kg
Scedosporium boydii [35] = assay: Antifungal activity against Scedosporium boydii FMR 6694 infected in immunosuppressed OF1 mouse assessed as reduction in brain fungal burden at 20 mg/kg, po BID administered 24 hrs postinfection for 10 days measured after 20 days; format: functional, organism-based; design: dose 20 mg/kg
Scedosporium apiospermum [36] = assay: Antifungal activity against Scedosporium apiospermum CBS 117407 by broth dilution method; format: functional

Structure (SMILES): C[C@@H](c1ncncc1F)[C@](O)(Cn1cncn1)c1ccc(F)cc1F [VORICONAZOLE]
- Activity (Scedosporium boydii [1]): inactive
- Activity (Scedosporium boydii [2]): Active
- Activity (Scedosporium boydii [3]): Active
- Activity (Scedosporium aurantiacum [4]): Active
- Activity [5]: Active
- Activity [6]: Active
- Activity (Scedosporium apiospermum [7]): Active
- MIC [8]: 1 µg/mL (≈ 2.86 µM)
- MIC [9]: 32 µg/mL (≈ 91.6 µM)
- Activity (Scedosporium boydii [10]): Active
- Activity [11]: Active
- MIC (Scedosporium boydii [12]): 1 µg/mL (≈ 2.86 µM)
- Activity (Scedosporium apiospermum [13]): Active
- Activity (Scedosporium apiospermum [14]): Active
- Activity (Scedosporium aurantiacum [15]): Active
- Activity (Scedosporium apiospermum [16]): Active
- Activity (Scedosporium apiospermum [17]): Active
- Activity (Scedosporium boydii [18]): Active
- Activity (Scedosporium aurantiacum [19]): Active
- Activity (Scedosporium boydii [20]): inactive
- Activity (Scedosporium boydii [21]): Active
- Activity (Scedosporium apiospermum [22]): Active
- Activity (Scedosporium apiospermum [23]): Active
- Activity (Scedosporium apiospermum [24]): Active
- Activity [25]: Active
- Activity (Scedosporium boydii [26]): Active
- Activity (Scedosporium apiospermum [27]): Active
- MIC (Scedosporium boydii [28]): 0.5 µg/mL (≈ 1.43 µM)
- Activity (Scedosporium aurantiacum [29]): Active
- MIC (Scedosporium apiospermum [30]): 0.25 µg/mL (≈ 0.716 µM)
- Activity (Scedosporium apiospermum [31]): Active
- Activity (Scedosporium aurantiacum [32]): Active
- Activity (Scedosporium aurantiacum [33]): Active
- Activity (Scedosporium boydii [34]): Active
- Activity (Scedosporium boydii [35]): inactive
- MIC (Scedosporium apiospermum [36]): 0.5 µg/mL (≈ 1.43 µM)
